Laboratory results published in ChEMBL document CHEMBL5120910, “Small-Molecule Gankyrin Inhibition as a Therapeutic Strategy for Breast and Lung Cancer” (J Med Chem, 2022).
The source made the active and inactive calls. The rule behind the calls is not given here.

Assays:
[1] = molecular target: T1, 26S proteasome non-ATPase regulatory subunit 10 (Homo sapiens) (UniProt O75832); experiment: Binding affinity to gankyrin (unknown origin) expressed in Escherichia coli BL21 (DE3) expression system assessed as decrease in thermal denaturation at 1.5 uM measured at 5 to 90 degreeC by circular dichroism spectropolarimeter analysis
T1 sequence (whole entry): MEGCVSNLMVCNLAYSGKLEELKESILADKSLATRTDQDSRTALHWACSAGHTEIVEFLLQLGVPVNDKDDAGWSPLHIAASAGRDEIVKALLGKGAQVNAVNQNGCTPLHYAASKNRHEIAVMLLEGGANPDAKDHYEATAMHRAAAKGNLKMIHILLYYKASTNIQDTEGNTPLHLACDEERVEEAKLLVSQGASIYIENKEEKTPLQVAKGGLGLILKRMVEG
Outline: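 Recombinant His-tagged gankyrin expressed in E. coli BL21(DE3) Codon+RIL (IPTG 1 mM, 25 °C, ~5 h) and purified by Ni2+-IMAC. Thermal denaturation followed by CD at 217 nm over 5–90 °C with compound at 1.5 μM.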

A549 [2] = experiment: Inhibition of gankyrin-proteasome protein-protein interaction in human A549 cells assessed as increase in phosphorylated p53 level at serine 15 residue at 0.12 to 1 uM measured after 48 hrs by Western blotting analysis; type: cell-based; conditions: dose 0.12-1 µM
Outline: (§1)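 Cells in 10 cm dishes treated with varying concentrations (0.5% DMSO final) or DMSO only for 48 h. Lysed in RIPA with protease/phosphatase inhibitors on ice for 60 min. 15 μg protein resolved under reducing conditions, transferred to PVDF, and probed for p53, phospho-p53 S6/S15, Rb, gankyrin and cyclophilin. Detection by HRP-secondary ECL.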

A549 [3] = experiment: Inhibition of gankyrin-proteasome protein-protein interaction in human A549 cells assessed as increase in phosphorylated p53 level at serine 6 residue at 0.60 to 5 uM measured after 48 hrs by Western blotting analysis; type: cell-based; conditions: dose 0.6-5 µM; outline: as §1
A549 [4] = experiment: Antitumor activity in human A549 cells cultured as 3D spheroids assessed as fold decrease in spheroid volume at 0.30 uM measured up to 15 days by inverted microscopic analysis; type: functional; conditions: dose 0.3 µM; time <= 15 day
Outline: (§2)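 Spheroids formed from 2000 cells/well in ultra-low attachment U-bottom wells over 3 days, then given a single dose on day 3. Half the media was replenished every 3 days. Transmitted-light images were taken through day 15, and spheroid volume was computed from images and expressed as fold-difference. Mean ± SD, n = 8; unpaired t-test.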

A549 [5] = experiment: Induction of cell cycle arrest in human A549 cells assessed as decrease in cell accumulation at S phase at 0.3 uM measured after 72 hrs by propidium iodide staining based flow cytometry analysis; type: functional
Outline: (§3)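 Cells in 10 cm dishes treated for 72 h (0.1% DMSO final; DMSO-only control). Harvested in cold PBS, fixed in 70% ethanol at −20 °C overnight, stained with PI for 40 min at 37 °C, then analysed by flow/imaging cytometry for G0/G1, S and G2/M fractions. Mean ± SD, n = 3.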

A549 [6] = experiment: Induction of cell cycle arrest in human A549 cells assessed as increase in cell accumulation at G0/G1 phase at 0.3 uM measured after 72 hrs by propidium iodide staining based flow cytometry analysis; type: functional; outline: as §3
[7] = Cytotoxicity against HEK293 cells assessed as cell growth inhibition measured after 72 hrs by MTT assay; type: toxicity, cell-based; conditions: human
Outline: (§4)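 Cells seeded at 2.5 × 10^4 cells/well, allowed 24 h before dosing, then exposed to increasing concentrations (0.5% DMSO final) for 72 h at 37 °C, 5% CO2. MTT added at 1 mg/mL final in complete media for 2 h, formazan dissolved in DMSO, absorbance read at 570 nm. 6–8 repeats per treatment; IC50 from concentration–response fit.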

[8] = molecular target: T1, 26S proteasome non-ATPase regulatory subunit 10 (Homo sapiens); experiment: Binding affinity to gankyrin in human A549 cells assessed as decrease in thermal stability at 0.3 uM incubated for 48 hrs followed by heat treatment at 50 to 65 degreeC by CETSA; type: cell-based
Outline: (§5)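 CETSA: cells treated with compound for 48 h, then heated across a temperature range. Soluble gankyrin was detected by western blot and melt curves were constructed. Mean ± SD, n = 3.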

A549 [9] = experiment: Antitumor activity in human A549 cells cultured as 3D spheroids assessed as fold decrease in spheroid volume at 0.15 uM measured up to 15 days by inverted microscopic analysis; type: functional; conditions: time <= 15 day; outline: as §2
A549 [10] = experiment: Inhibition of gankyrin-proteasome protein-protein interaction in human A549 cells assessed as increase in phosphorylated p53 level at serine 6 residue at 0.12 to 1 uM measured after 48 hrs by Western blotting analysis; type: cell-based; conditions: dose 0.12-1 µM; outline: as §1
A549 [11] = experiment: Antitumor activity against human A549 cells tumor spheroids assessed as decrease in live cells by measuring green fluorescence intensity measured at 15 days by calcein AM staining based fluorescence microscopic analysis; type: functional, cell-based; conditions: dose 0.15-5 µM, time 15.0 day, DDE = dose-dependent effect
Outline: (§6)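 Live/dead staining of 3D spheroids at day 15 after single-dose treatment: media replaced by kit reagent with calcein AM (live, green) and EthD-III (dead, red), 30 min in dark at room temperature, imaged at 4X by fluorescence microscopy. Mean ± SD, n = 4; unpaired Student's t-test.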

[12] = Metabolic stability in human liver microsomes assessed as compound remaining preincubated for 10 mins followed by NADPH addition measured after 60 mins by HPLC analysis; type: ADME, Microsome; conditions: read-out: Stability
A549 [13] = experiment: Antitumor activity against human A549 cells tumor spheroids assessed as increase in dead cells by measuring red fluorescence intensity measured at 15 days by EthD-III staining based fluorescence microscopic analysis; type: functional, cell-based; conditions: dose 0.15-5 µM, time 15.0 day, DDE = dose-dependent effect; outline: as §6
A549 [14] = experiment: Induction of cell cycle arrest in human A549 cells assessed as decrease in cell accumulation at G2/M phase at 0.3 uM measured after 72 hrs by propidium iodide staining based flow cytometry analysis; type: functional; outline: as §3
A549 [15] = experiment: Inhibition of gankyrin-proteasome protein-protein interaction in human A549 cells assessed as increase in phosphorylated p53 level at serine 6 residue at 0.04 to 0.33 uM measured after 48 hrs by Western blotting analysis; type: cell-based; conditions: dose 0.04-0.33 µM; outline: as §1
[16] = molecular target: T1, 26S proteasome non-ATPase regulatory subunit 10 (Homo sapiens); experiment: Binding affinity to gankyrin (unknown origin) assessed as change in melting temperature at 300 uM by SYPRO orange staining based thermal shift assay
A549 [17] = experiment: Antiproliferative activity against human A549 cells assessed as cell growth inhibition measured after 72 hrs by MTT assay; type: functional, cell-based; conditions: A549, 72 h; outline: as §4
A549 [18] = experiment: Inhibition of gankyrin-proteasome protein-protein interaction in human A549 cells assessed as increase in phosphorylated p53 level at serine 15 residue at 0.04 to 0.33 uM measured after 48 hrs by Western blotting analysis; type: cell-based; conditions: dose 0.04-0.33 µM; outline: as §1
A549 [19] = experiment: Inhibition of colony formation in human A549 cells at 0.3 uM incubated for 48 hrs followed by replacement of fresh media every alternative day measured after 7 days by crystal violet staining based clonogenic assay relative to control; values are per cent of control; conditions: A549, 48 h
MDA-MB-231 [20] = experiment: Antiproliferative activity against human MDA-MB-231 cells assessed as cell growth inhibition measured after 72 hrs by MTT assay; type: functional, cell-based; conditions: MDA-MB-231, 72 h; outline: as §4
[21] = molecular target: T1, 26S proteasome non-ATPase regulatory subunit 10 (Homo sapiens); experiment: Binding affinity to gankyrin in human MDA-MB-231 cells assessed as decrease in thermal stability at 2 uM incubated for 48 hrs followed by heat treatment at 50 to 65 degreeC by CETSA; type: cell-based; outline: as §5
MDA-MB-231 [22] = experiment: Inhibition of colony formation in human MDA-MB-231 cells at 2 uM incubated for 48 hrs followed by replacement of fresh media every alternative day measured after 7 days by crystal violet staining based clonogenic assay relative to control; values are per cent of control; conditions: MDA-MB-231, 216 h
MDA-MB-231 [23] = experiment: Induction of cell cycle arrest in human MDA-MB-231 cells assessed as increase in cell accumulation at G0/G1 phase at 2 uM measured after 72 hrs by propidium iodide staining based flow cytometry analysis; type: functional; outline: as §3
HuH-6 [24] = experiment: Inhibition of gankyrin-proteasome protein-protein interaction in human HuH-6 cells assessed as increase in Rb level at 0.12 to 1 uM measured after 48 hrs by Western blotting analysis; type: cell-based; conditions: dose 0.12-1 µM; outline: as §1
HuH-6 [25] = experiment: Inhibition of gankyrin-proteasome protein-protein interaction in human HuH-6 cells assessed as increase in p53 level at 0.12 to 1 uM measured after 48 hrs by Western blotting analysis; type: cell-based; conditions: dose 0.12-1 µM; outline: as §1
MDA-MB-231 [26] = experiment: Antitumor activity in human MDA-MB-231 cells cultured as 3D spheroids assessed as fold decrease in spheroid volume at 2 uM measured up to 15 days by inverted microscopic analysis; type: functional; conditions: time <= 15 day; outline: as §2
MDA-MB-231 [27] = experiment: Antitumor activity against human MDA-MB-231 cells tumor spheroids assessed as decrease in live cells by measuring green fluorescence intensity at 1 to 2 uM measured at 15 days by calcein AM staining based fluorescence microscopic analysis; type: functional, cell-based; conditions: dose 1-2 µM, time 15.0 day; outline: as §6
MDA-MB-231 [28] = experiment: Antitumor activity in human MDA-MB-231 cells cultured as 3D spheroids assessed as fold decrease in spheroid volume at 1 uM measured up to 15 days by inverted microscopic analysis; type: functional; conditions: time <= 15 day; outline: as §2
MDA-MB-231 [29] = experiment: Antitumor activity against human MDA-MB-231 cells tumor spheroids assessed as increase in dead cells by measuring red fluorescence intensity at 1 to 2 uM measured at 15 days by EthD-III staining based fluorescence microscopic analysis; type: functional, cell-based; conditions: dose 1-2 µM, time 15.0 day; outline: as §6
[30] = Antiproliferative activity against human HuH-6 cells assessed as cell growth inhibition measured after 72 hrs by MTT assay; type: functional, cell-based; conditions: HuH-6, 72 h; outline: as §4
MDA-MB-231 [31] = experiment: Induction of cell cycle arrest in human MDA-MB-231 cells at 2 uM measured after 72 hrs by propidium iodide staining based flow cytometry analysis
MDA-MB-231 [32] = experiment: Inhibition of gankyrin-proteasome protein-protein interaction in human MDA-MB-231 cells assessed as increase in Rb level at 0.25 to 2 uM measured after 48 hrs by Western blotting analysis; type: cell-based; conditions: dose 0.25-2 µM; outline: as §1
A549 [33] = experiment: Antitumor activity in human A549 cells cultured as 3D spheroids assessed as fold decrease in spheroid volume at 2.5 uM measured up to 15 days by inverted microscopic analysis; type: functional; conditions: time <= 15 day; outline: as §2
A549 [34] = experiment: Antitumor activity in human A549 cells cultured as 3D spheroids assessed as fold decrease in spheroid volume at 5 uM measured up to 15 days by inverted microscopic analysis; type: functional; conditions: time <= 15 day; outline: as §2
[35] = molecular target: T1, 26S proteasome non-ATPase regulatory subunit 10 (Homo sapiens); experiment: Binding affinity to gankyrin (unknown origin) expressed in Escherichia coli BL21 (DE3) expression system assessed as formation of white precipitation of the compound at 1.5 uM

Row | SMILES | Activity [1] | Activity (A549 [2]) | Activity (A549 [3]) | IC50 at 72 h [7] [µM] | Activity (A549 [10]) | Activity (A549 [11]) | remaining at 1 h [12] [%] | Activity (A549 [13]) | Activity (A549 [15]) | Activity [16] | IC50 (A549 [17]) [µM] | Activity (A549 [18]) | IC50 (MDA-MB-231 [20]) [µM] | further results
1 | COC(=O)c1ccc(-c2cn(CCCC(=O)Nc3ccc(-c4ccccc4)cc3)nn2)cc1 | Active | Active | Active | > 100 | Active | Dde | 87 | Dde | Active | Active | 0.33 | Active | > 100 | fold change (FC) (A549 [4]): 2.4; Activity (A549 [5]): Active; Activity (A549 [6]): Active; Activity [8]: Active; fold change (FC) (A549 [9]): 3.6; Activity (A549 [14]): Active; growth, % of control at 0.3 µM (A549 [19]): 44.6%
2 | O=C(CCCn1cc(-c2ccc(C(F)(F)F)cc2)nn1)Nc1ccc(-c2ccccc2)cc1 | Active | – | – | > 100 | – | – | 60 | – | – | Active | 19.1 | – | 2 | Activity [21]: Active; growth, % of control at 2 µM (MDA-MB-231 [22]): 46.3%; Activity (MDA-MB-231 [23]): Active; Activity (HuH-6 [24]): Active; Activity (HuH-6 [25]): Active; fold change (FC) (MDA-MB-231 [26]): 3.2; Activity (MDA-MB-231 [27]): Active; fold change (FC) (MDA-MB-231 [28]): 2.3; Activity (MDA-MB-231 [29]): Active; IC50 [30]: 1.1 µM; Activity (MDA-MB-231 [31]): Active; Activity (MDA-MB-231 [32]): Active
3 | Cc1ccc(NC(=S)CCCn2cc(-c3ccc(C(F)(F)F)cc3)nn2)cc1 | Active | Active | Active | > 100 | Active | Dde | 73 | Dde | Active | Active | 5.5 | Active | 83.2 | fold change (FC) (A549 [33]): 3.3; fold change (FC) (A549 [34]): 3.5; Activity [35]: Active
